HTRA1 inhibitor: inhibitors of human serine peptidase HTRA1 | AID 504803 | 0.5% of 340,000 active | recombinant HTRA1, FP-rhodamine activity-based probe, fluorescence polarization | inhibition, % at 5.96 µM | Q92743; in the data active = inhibition above about 36%;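 note: 0% = enzyme with DMSO and 100% = wells lacking enzyme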
PAFAH2 inh: PAFAH2 (human) inhibition. Q99487. inhibition, % at 3.39 µM. recombinant PAFAH2, FP-rhodamine activity probe, fluorescence polarization. 0.99% of 340,000 active;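 active = inhibition above the mean over all tested compounds plus 3 SD, cut at about 30% in these data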;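 note: inhibitors block probe labeling of enzyme so polarization drops; 0% = enzyme with DMSO and 100% = wells lacking PAFAH2 protein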
PAFAH1B2 FP inh: inhibitors of human PAFAH1B2; P68402; recombinant PAFAH1B2, FP-rhodamine activity probe, fluorescence polarization; 1.2% of 340,000 active; AID 492953; inhibition, % at 3.39 µM;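 active = inhibition above the mean of all tested compounds plus 3 SD, cut at about 24% in these data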;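 note: 0% = enzyme with DMSO and 100% = wells lacking PAFAH1B2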
PAFAH1B3 inh: PAFAH1B3 (human) inhibition | recombinant PAFAH1B3, FP-rhodamine probe, fluorescence polarization | AID 492972 | 0.28% of 340,000 active | inhibition, % at 3.39 µM;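 active = inhibition above the screen-wide average of all tested compounds plus 3 SD, cut at about 25% in these data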;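 note: 0% = enzyme with DMSO only and 100% = wells lacking PAFAH1B3 protein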
Target sequence (Q15102 whole entry, looked up): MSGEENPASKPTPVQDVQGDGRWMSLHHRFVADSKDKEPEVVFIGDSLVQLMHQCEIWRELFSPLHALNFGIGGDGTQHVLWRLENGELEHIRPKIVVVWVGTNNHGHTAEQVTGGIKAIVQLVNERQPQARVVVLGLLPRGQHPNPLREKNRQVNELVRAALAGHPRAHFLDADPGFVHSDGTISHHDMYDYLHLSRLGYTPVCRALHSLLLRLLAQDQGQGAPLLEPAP
pPAFAH inh: pPAFAH (human) enzyme inhibition | Q13093 | recombinant pPAFAH, FP-rhodamine probe fluorescence polarization | inhibition, % at 3.39 µM | 1.5% of 330,000 active | AID 463082;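 active = inhibition above the mean inhibition across the screen plus 3 SD, cut at about 25% in these data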;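 note: inhibitors block binding of the rhodamine activity-based probe so polarization drops; 0% = enzyme with DMSO and 100% = wells lacking pPAFAH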
Target sequence (Q13093 whole entry, looked up): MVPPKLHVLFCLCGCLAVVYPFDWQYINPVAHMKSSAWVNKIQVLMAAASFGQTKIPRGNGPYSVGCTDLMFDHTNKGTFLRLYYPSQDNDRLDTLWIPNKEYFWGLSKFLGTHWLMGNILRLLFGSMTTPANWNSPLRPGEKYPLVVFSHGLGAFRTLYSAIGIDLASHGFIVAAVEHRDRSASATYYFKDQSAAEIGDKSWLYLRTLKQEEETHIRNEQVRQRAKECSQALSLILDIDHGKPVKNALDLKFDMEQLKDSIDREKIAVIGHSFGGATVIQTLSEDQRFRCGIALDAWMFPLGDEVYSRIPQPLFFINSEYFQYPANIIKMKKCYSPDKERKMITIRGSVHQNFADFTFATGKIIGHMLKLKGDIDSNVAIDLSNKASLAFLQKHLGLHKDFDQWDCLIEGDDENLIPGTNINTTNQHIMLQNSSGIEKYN
ABHD4 inh: inhibitors of mouse ABHD4 | Q8VD66 | inhibition, % at 8.92 µM | 0.54% of 370,000 active | AID 720543 | purified mABHD4, FP-Rh probe fluorescence polarization;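 active = inhibition exceeding the mean over every tested compound plus 3 SD, cut at about 30% in these data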;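 note: 0% = plate median of compound wells and 100% = S159A mutant with DMSO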
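Assay system: mouse ABHD4 enzyme, wild type / Also added: fluorescent activity-based probe FP-Rh / Doses: single nominal dose of 8.92 µM, 0.89% DMSO final / Timing: 45 min compound pre-incubation plus 60 min probe step, 25 °C / Signal: FP readout, ex 525 nm / em 598 nm / Control set: S159A mutant/DMSO as 100%, compound-well median as 0%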
pPAFAH confirm: confirmation of human plasma PAF acetylhydrolase (pPAFAH) inhibitors; shares compounds with pPAFAH inh; recombinant pPAFAH, FP-Rh probe fluorescence polarization; inhibition, % at 3.39 µM; 72% of 2,300 active; AID 463230;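 active = mean inhibition of the triplicate above the hit cutoff set for the earlier primary screen, cut at about 25% in these data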;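 note: 0% = enzyme with DMSO and 100% = wells lacking pPAFAH enzyme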
* marks the source's active call; other numbers are inactive results; . = no result given. Compounds with a hit are over-represented: about 2.8% of the library has one in this group of screens.

SMILES | HTRA1 inhibitor | PAFAH2 inh | PAFAH1B2 FP inh | PAFAH1B3 inh | pPAFAH inh | ABHD4 inh | pPAFAH confirm
N#Cc1c(SCC(=O)Nc2nc3ccc(Br)cc3s2)sc2c(O)cc(=O)[nH]c12 | -16.6 | 17.4 | 11.6 | 19.2 | 51.2* | -4.4 | 41.7*
O=S(=O)(Nc1ccc(Cl)cc1)c1ccc(N2CCOCC2)c(NC(=S)NCCN2CCOCC2)c1 | -2.7 | 7.1 | -0.5 | 2.1 | 58.0* | -0.5 | 58.8*
CCOc1ccc(NC(N)=O)cc1 | -0.1 | 6.4 | -1.4 | 3.4 | 0.3 | 0.9 | .
O=C1NN(c2ccc(F)c(Cl)c2)C(=O)/C1=C\c1cccc(OC(=O)c2cccs2)c1 | 34.8 | 34.5* | 42.5* | 12.2 | 40.2* | 31.8* | 40.9*
CC(C(=O)Nc1ccc(C(=O)O)c(O)c1)N1C(=O)/C(=C\c2ccco2)SC1=S (stereo not drawn) | 9.3 | 18.1 | 8.1 | 16.2 | 38.2* | . | 12.9
COC(=O)[C@]12C[C@H](CC(=O)N3CCN(C(=O)c4ccco4)CC3)C(=O)N(CCC3=CCCCC3)C1=C[C@H](C1CCCC1)O[C@@H]2C | . | . | . | . | . | 0.4 | .
Cc1nn(-c2ccc(Br)cc2)c(=O)c2ccccc12 | -2.5 | 3.3 | 0.8 | 4.9 | 51.1* | 6.7 | 3.1
C[C@H]1[C@@H](c2ccccc2)Oc2ccc(Cl)cc2S(=O)(=O)N1Cc1cccc(Cl)c1 | . | . | . | . | . | -4.7 | .
CN(Cc1ccccc1)C(=O)OCc1cn(Cc2ccc(Cl)cc2)nn1 | . | . | . | . | . | 0.5 | .
CCN1C(=O)[C@H]2[C@@H](c3ccc(SC4CCCCC4)cc3)N3CCCC[C@@]3(C(=O)OC)[C@H]2C1=O | 3.3 | 8.1 | 1.1 | -1.1 | 1.7 | -0.3 | .
CCCNC(=O)c1ccc(N2CC3CC(C2)c2cccc(=O)n2C3)c(NC(=O)Nc2ccc(CC)cc2)c1 (stereo not drawn) | -6.2 | 19.3 | -1.7 | 4.0 | 87.9* | 13.2 | 92.0*
Cc1nc2ccc(F)cc2cc1C(=O)Nc1ccc(Cl)c(Cl)c1 | -6.5 | -10.1 | -0.3 | -6.3 | 42.2* | -2.3 | 1.6
CN1CC=C(c2ccccc2)N(c2ccccc2)C1=O | . | . | . | . | . | -1.3 | .
COc1ccc(S(=O)(=O)CC(=O)c2cc3cc(Br)ccc3oc2=O)cc1 | -15.6 | 16.9 | 17.6 | 8.4 | 37.4* | 19.4 | 32.6*
Cc1cc(C)c(OCC(=O)OCC(=O)NC2CCCCCCC2)c(C)c1 | 1.0 | -3.7 | -3.9 | -3.0 | 17.5 | -0.4 | .
CCCC1=NN2C(=N)/C(=C\c3ccc(SCc4ccco4)o3)C(=O)N=C2S1 | -67.9 | -20.9 | -17.2 | -100.5 | 59.6* | . | 60.6*
CCCCCCCCCCCCN1[C@@H](CC(=O)O)c2cc(C(F)(F)F)ccc2S1(=O)=O | -51.0 | 11.0 | 23.4 | 3.3 | 43.8* | -35.7 | 41.4*
OC(c1ccccc1)(c1ccccc1)C1CCN(CCCNc2ccc(C(F)(F)F)cc2)CC1 | . | . | . | . | . | 20.7 | .
CC(C)=CCC/C(C)=C/CNC(=O)C[C@H]1C[C@H](C(=O)N2CCOCC2)[C@@]2(CCC3CCCC3)c3[nH]c4cc(CCC(=O)N(C)C)ccc4c3CCN2C1=O | 9.9 | 2.0 | 6.2 | 7.2 | 39.3* | -0.9 | 27.3*
C[C@@H]1N[C@H]2N(C1=O)c1ccccc1[C@@]21C[C@@H]2C(=O)N[C@](C)(O1)c1nc3ccccc3c(=O)n12 | . | . | . | . | . | -2.2 | .
CCOc1ccccc1NC(=O)CSc1nnc(SCc2ccccc2)s1 | . | . | . | . | . | -11.2 | .
O=C(Nc1ccc(S(=O)(=O)Nc2nccs2)cc1)c1ccc(=O)[nH]c1 | 7.8 | 10.3 | 12.4 | 30.1* | 38.7* | 13.2 | 5.5
COC(=O)C1CN(Cc2ccc(OC)cc2)CCS(=O)(=O)N1Cc1cn(Cc2ccc(F)cc2)nn1 (stereo not drawn) | . | . | . | . | . | -1.2 | .
N#Cc1c(SCC(=O)Nc2nc3ccccc3s2)sc2c(O)cc(=O)[nH]c12 | -15.1 | 34.5* | 18.8 | 27.6* | 40.7* | -23.1 | 30.6*
CCOC(=O)[C@]12CCCCC/C=C\1N(CCc1ccc(Cl)cc1)C(=O)[C@H]2CC(=O)NCC1CCCCC1 | . | . | . | . | . | -0.5 | .
SMILES | HTRA1 inhibitor | PAFAH2 inh | PAFAH1B2 FP inh | PAFAH1B3 inh | pPAFAH inh | ABHD4 inh | pPAFAH confirm
Cc1ccc(-n2c(CCC(=O)O)ccc2-c2cccs2)cc1 | 1.7 | 6.6 | 7.5 | 3.0 | 50.6* | -8.3 | 12.8
O=C(Cn1nc(-c2ccccc2)ccc1=O)NCCc1ccccc1F | . | . | . | . | . | 7.0 | .
CCc1ccc(Oc2c(Cl)cnn(-c3ccc(C)cc3)c2=O)cc1 | . | . | . | . | . | 21.8 | .
COC(=O)CCC(=O)OC1(C)C(=O)C2=COC(c3ccc(OC)cc3)=CC2=C(Br)C1=O (stereo not drawn) | . | . | . | . | 35.2* | . | 20.7
CCOC1=C/C(=C/c2c(N)n3nc(-c4ccccc4)sc3nc2=O)C=CC1=O | . | . | . | . | . | -33.3 | .
Cc1cc(=O)n2[nH]c(-c3ccsc3-n3c(C)ccc3C)cc2n1 | 30.0 | 39.7* | 8.9 | 10.3 | 42.2* | 13.4 | 10.7
Cc1ccc(NC(=O)CN2C(=O)N/C(=C/c3cccn3-c3ccc(C(=O)O)cc3)C2=O)cc1 | -3.8 | 52.5* | 10.0 | 24.2 | 70.5* | 3.1 | 40.9*
COC(=O)[C@H](C(C)C)N(CCc1cn(Cc2ccc(C)cc2)nn1)S(=O)(=O)c1ccc(F)cc1Br | . | . | . | . | . | 1.5 | .
N#CCC[C@@H]1CC[C@]2(CCCN(Cc3ccc(Cl)cc3)C2)O1 | . | . | . | . | . | 1.6 | .
O=C(Nc1nc(-c2ccco2)c(-c2ccco2)s1)C1CC(=O)N(c2ccc3c(c2)OCCO3)C1 (stereo not drawn) | 10.8 | 21.2 | 4.2 | -2.0 | 46.9* | -0.9 | 41.2*
Cc1cc(C(=O)OCC(=O)N2CC(=O)Nc3ccccc32)c(C)n1-c1ccc(F)cc1 | -14.3 | 1.7 | -1.6 | 0.1 | 37.3* | -5.3 | 30.3*
Cc1cc(N/N=C/c2ccc(O)cc2O)c2ccccc2n1 | 4.8 | 1.8 | -0.8 | 4.5 | 1.1 | 2.1 | .
O=C1CCCC2=C1C(c1ccco1)Nc1ccc3ccccc3c12 (stereo not drawn) | 14.7 | 26.2 | 1.6 | 2.8 | 40.0* | 25.1 | 28.5*
COc1ccc(CCNC(=O)COC(=O)C23CC4CC(CC(Br)(C4)C2)C3)cc1 | -4.1 | 2.6 | 19.4 | 3.6 | 4.0 | -3.2 | .
O=C(c1cccc(F)c1)N(Cc1ccccn1)CC1CCCO1 (stereo not drawn) | . | . | . | . | . | 4.7 | .
O=C(O)c1ccc(/C=N/NC(=O)c2ccc(NS(=O)(=O)c3cccs3)cc2)cc1 | -15.1 | -2.7 | -2.0 | 11.4 | 2.3 | -8.7 | .
COc1ccc(CNC(=O)COC(=O)CCCOc2ccc(Cl)cc2Cl)cc1 | -10.7 | 1.4 | 2.2 | 4.9 | 34.6* | -16.5 | 20.4
COC1=C(Nc2ccc(O)cc2)C(=O)c2ccccc2C1=O | 19.9 | -3.9 | 6.0 | 3.7 | 10.7 | 16.9 | .
O=C(CSCc1cc(=O)[nH][nH]1)Nc1ccc(F)cc1 | 0.0 | 8.2 | 7.4 | 14.9 | 4.5 | 6.8 | .
CC(/C=N/NC(=O)CSc1nnc(SCc2ccc(C)cc2)s1)=C\c1ccco1 | . | . | . | . | . | -10.1 | .
CCCCNC(=O)c1ccc2c(SCC(=O)O)c3c(nc2c1)CCCC3 | 0.1 | 0.5 | 2.8 | 10.4 | 5.9 | -9.1 | .
